≈ marks a conversion by molar mass, not a printed value.
Columns and labels:
[1] = Antioxidant activity assessed as H2O2 radical scavenging activity; type: functional
In short: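 Compounds at 0.05, 0.1, 0.2 and 0.4 mg/mL in phosphate buffer pH 7.4. 0.353 mL of 4 mM H2O2 in phosphate buffer added to 2.0 mL of each solution, absorbance read at 239 nm. Percent inhibition calculated from absorbances relative to control. Triplicate, mean ± SEM.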

[2] = Antioxidant activity assessed as ABTS radical scavenging activity incubated for 40 mins; type: functional
In short: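 Test compound at 0.05, 0.1, 0.2 and 0.4 mg/mL (200 µL) added to 1.8 mL ethanolic ABTS 7mM. Incubated 40 min at room temperature, absorbance read at 735 nm against ABTS solution. Percent inhibition computed from absorbances and used to derive IC50. Triplicate, mean ± SEM; ascorbic acid as reference.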

[3] = Cytotoxicity against human HeLa cells assessed as cell viability at 25 uM incubated for 48 hrs by MTT assay relative to control; type: cell-based; details: read-out: Activity
In short: (§1)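 Cells kept in DMEM Glutamax with 10% FBS and antibiotic/antimycotic at 37 °C, 5% CO2. Plated at 2x10^3 cells/well 24 h before dosing. Compounds taken from DMSO and diluted in medium, final DMSO ≤1.0%. Exposure 48 h, then MTT added for 4 h at 37 °C. Read as A595 minus A655. Triplicates, at least three independent experiments, mean ± SEM.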

[4] = molecular target: Sigma non-opioid intracellular receptor 1 (Cavia porcellus, UniProt Q60492); assay: Displacement of [3H]-(+)-pentazocine from sigma1 receptor in guinea pig brain cortex membranes incubated for 120 mins by solid scintillation counting method; type: cell membranes
Chain of Sigma non-opioid intracellular receptor 1 (Q60492 whole entry): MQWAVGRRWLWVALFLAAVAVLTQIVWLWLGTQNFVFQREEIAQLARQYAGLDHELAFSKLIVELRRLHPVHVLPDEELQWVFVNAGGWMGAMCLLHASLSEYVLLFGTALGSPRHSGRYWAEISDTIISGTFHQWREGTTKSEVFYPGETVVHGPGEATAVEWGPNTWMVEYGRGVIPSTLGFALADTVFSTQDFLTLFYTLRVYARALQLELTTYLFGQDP
In short: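 Guinea pig brain cortex membranes (about 100 µg protein) with 2 nM [3H]-(+)-pentazocine in 50 mM TRIS pH 7.4 at 37 °C. Non-specific binding defined with 10 µM unlabeled (+)-pentazocine. Six concentrations, 10^-5 to 10^-10 M, in duplicate. 120 min with shaking, filtration, solid scintillator counting.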

[5] = Cytotoxicity against human SH-SY5Y cells assessed as cell viability at 100 uM incubated for 48 hrs by MTT assay (reference value: 100 +/- 12.00%); type: cell-based; details: read-out: Activity; in short: as §1
[6] = Cytotoxicity against human Hep3B cells assessed as cell viability at 50 uM incubated for 48 hrs by MTT assay relative to control; type: cell-based, Hep 3B2; details: read-out: Activity; in short: as §1
[7] = Cytotoxicity against human Hep3B cells assessed as cell viability at 100 uM incubated for 48 hrs by MTT assay relative to control; type: cell-based, Hep 3B2; details: read-out: Activity; in short: as §1
[8] = Cytotoxicity against human Hep3B cells assessed as decrease in cell viability incubated for 48 hrs by MTT assay; type: cell-based, Hep 3B2; details: read-out: LD50
In short: (§2)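 Cells kept in DMEM Glutamax with 10% FBS and antibiotic/antimycotic at 37 °C, 5% CO2. Seeded 24 h before dosing (SH-SY5Y at 2x10^3 cells/well). Compounds in DMSO serially diluted in medium, final DMSO 1.0%, exposure 48 h. MTT added for 4 h at 37 °C, read A595 minus A655. LD50 from linear regression of dose-log response curves; triplicates, three experiments, mean ± SEM.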

[9] = system: SH-SY5Y; assay: Neuroprotective activity against H2O2-induced toxicity in human SH-SY5Y cells assessed as cell viability at 25 uM pretreated for 48 hrs followed by H2O2 challenge and measured after 4 hrs by MTT assay (reference value: 18 +/- 2.64%); type: functional; details: read-out: Activity
[10] = Selectivity ratio of Ki for sigma1 receptor in guinea pig brain membranes to Ki for sigma2 receptor in rat liver membranes; type: cell membranes
[11] = Cytotoxicity against human SH-SY5Y cells assessed as cell viability at 50 uM incubated for 48 hrs by MTT assay (reference value: 100 +/- 12.00%); type: cell-based; details: read-out: Activity; in short: as §1
[12] = Cytotoxicity against human SH-SY5Y cells assessed as cell viability at 25 uM incubated for 48 hrs by MTT assay (reference value: 100 +/- 12.00%); type: cell-based; details: read-out: Activity; in short: as §1
[13] = molecular target: T1, Sigma intracellular receptor 2 (Rattus norvegicus, UniProt Q5U3Y7); assay: Displacement of [3H]-di-o-tolylguanidine from sigma2 receptor in rat liver membranes in the presence of sigma1 receptor ligand (+)-pentazocine incubated for 120 mins by scintillation counting method; type: cell membranes
T1 sequence (Q5U3Y7 whole entry): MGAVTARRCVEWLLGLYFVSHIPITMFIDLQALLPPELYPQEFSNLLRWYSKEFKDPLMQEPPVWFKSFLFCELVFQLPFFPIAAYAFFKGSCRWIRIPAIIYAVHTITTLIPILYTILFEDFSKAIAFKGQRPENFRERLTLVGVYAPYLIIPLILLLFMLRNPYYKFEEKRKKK
In short: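 Rat liver membranes (about 100 µg protein) with 3 nM [3H]di-o-tolylguanidine in 50 mM TRIS pH 8.0 containing 500 nM (+)-pentazocine, at rt. Non-specific binding defined with 10 µM unlabeled DTG. Concentrations 10^-5 to 10^-10 M, in duplicate. 120 min, filtration, scintillation counting. Three independent experiments, mean ± SEM.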

[14] = Cytotoxicity against human HeLa cells assessed as cell viability at 100 uM incubated for 48 hrs by MTT assay relative to control; type: cell-based; details: read-out: Activity; in short: as §1
[15] = Cytotoxicity against human SH-SY5Y cells assessed as cell viability at 10 uM incubated for 48 hrs by MTT assay (reference value: 100 +/- 12.00%); type: cell-based; details: read-out: Activity; in short: as §1
[16] = Cytotoxicity against human HeLa cells assessed as cell viability at 10 uM incubated for 48 hrs by MTT assay relative to control; type: cell-based; details: read-out: Activity; in short: as §1
[17] = Cytotoxicity against human HeLa cells assessed as cell viability at 50 uM incubated for 48 hrs by MTT assay relative to control; type: cell-based; details: read-out: Activity; in short: as §1
[18] = Cytotoxicity against human SH-SY5Y cells assessed as decrease in cell viability incubated for 48 hrs by MTT assay; type: cell-based; details: read-out: LD50; in short: as §2
[19] = Cytotoxicity against human Hep3B cells assessed as cell viability at 10 uM incubated for 48 hrs by MTT assay relative to control; type: cell-based, Hep 3B2; details: read-out: Activity; in short: as §1
[20] = molecular target: Glutamate NMDA receptor; GRIN1/GRIN2B (Homo sapiens, UniProt Q05586+Q13224); assay: Displacement of [3H]ifenprodil from GluN1a/GluN2B (unknown origin) expressed in mouse L(tk-) cell membranes after 120 mins by solid scintillation counting method
Chain of Glutamate NMDA receptor; GRIN1/GRIN2B (Q13224 whole entry, other chains not shown): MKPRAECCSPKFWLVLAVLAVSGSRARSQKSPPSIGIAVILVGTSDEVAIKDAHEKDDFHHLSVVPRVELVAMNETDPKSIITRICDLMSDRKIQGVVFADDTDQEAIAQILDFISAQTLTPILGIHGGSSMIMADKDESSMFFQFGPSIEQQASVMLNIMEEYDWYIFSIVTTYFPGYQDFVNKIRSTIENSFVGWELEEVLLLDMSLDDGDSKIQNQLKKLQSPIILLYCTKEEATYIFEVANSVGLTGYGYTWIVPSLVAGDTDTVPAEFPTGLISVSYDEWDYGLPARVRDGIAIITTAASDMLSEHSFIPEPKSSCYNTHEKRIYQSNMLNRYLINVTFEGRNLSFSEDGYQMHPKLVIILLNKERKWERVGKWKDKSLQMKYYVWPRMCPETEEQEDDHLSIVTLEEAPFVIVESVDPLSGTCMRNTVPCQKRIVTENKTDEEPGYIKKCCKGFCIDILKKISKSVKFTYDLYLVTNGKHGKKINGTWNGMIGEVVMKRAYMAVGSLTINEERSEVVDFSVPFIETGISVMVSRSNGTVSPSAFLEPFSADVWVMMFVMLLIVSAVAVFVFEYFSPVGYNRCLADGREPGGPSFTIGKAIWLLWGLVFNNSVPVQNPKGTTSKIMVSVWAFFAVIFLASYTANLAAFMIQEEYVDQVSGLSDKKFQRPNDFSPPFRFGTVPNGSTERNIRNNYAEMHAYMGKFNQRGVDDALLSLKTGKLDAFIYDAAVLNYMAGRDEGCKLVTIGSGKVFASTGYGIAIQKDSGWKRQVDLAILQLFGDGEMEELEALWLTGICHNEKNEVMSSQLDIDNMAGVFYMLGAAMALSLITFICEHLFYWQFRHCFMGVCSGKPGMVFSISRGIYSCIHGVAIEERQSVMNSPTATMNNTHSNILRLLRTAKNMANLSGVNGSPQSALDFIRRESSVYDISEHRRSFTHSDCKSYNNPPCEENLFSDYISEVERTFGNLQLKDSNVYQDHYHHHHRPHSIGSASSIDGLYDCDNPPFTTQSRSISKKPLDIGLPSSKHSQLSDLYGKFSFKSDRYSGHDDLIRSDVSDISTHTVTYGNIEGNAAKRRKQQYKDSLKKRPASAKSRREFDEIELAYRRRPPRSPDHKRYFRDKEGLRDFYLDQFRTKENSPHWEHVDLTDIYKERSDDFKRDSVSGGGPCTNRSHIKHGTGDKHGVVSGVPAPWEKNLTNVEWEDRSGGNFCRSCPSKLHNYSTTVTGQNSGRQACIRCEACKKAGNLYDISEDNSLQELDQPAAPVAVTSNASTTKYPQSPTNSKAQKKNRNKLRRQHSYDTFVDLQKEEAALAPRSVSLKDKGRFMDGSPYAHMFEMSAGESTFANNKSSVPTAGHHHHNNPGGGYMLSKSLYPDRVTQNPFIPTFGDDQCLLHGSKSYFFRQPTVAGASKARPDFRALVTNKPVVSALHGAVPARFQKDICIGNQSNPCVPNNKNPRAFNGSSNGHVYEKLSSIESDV
In short: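 Membranes (about 20 μg protein) from mouse L(tk-) cells stably carrying GluN1a/GluN2B, induced with 4 μM dexamethasone and 4 μM ketamine for 24 h. Incubated with 5 nM [3H]ifenprodil in 5 mM TRIS/1 mM EDTA pH 7.5 at 37 °C, 120 min. Non-specific binding defined with 10 μM ifenprodil.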

[21] = Cytotoxicity against human Hep3B cells assessed as cell viability at 25 uM incubated for 48 hrs by MTT assay relative to control; type: cell-based, Hep 3B2; details: read-out: Activity; in short: as §1
[22] = Selectivity ratio of Ki for sigma2 receptor in rat liver membranes to Ki for GluN1a/GluN2B (unknown origin) expressed in mouse L(tk-) cell membranes; type: cell-based
[23] = Cytotoxicity against human HeLa cells assessed as decrease in cell viability incubated for 48 hrs by MTT assay; type: cell-based; details: read-out: LD50; in short: as §2

| SMILES | Ki [4] | Ratio Ki [10] | Ki [13] | Ki [20] | IC50 [1] | IC50 [2] | Ratio Ki [22] | other results |
| --- | --- | --- | --- | --- | --- | --- | --- | --- |
| Cc1c(C)c2c(c(C)c1O)CCC(C)(C(=O)O)O2 (stereo not drawn) [TROLOX] | – | – | – | – | 25.88 µg/mL (≈ 103 µM) | 22.15 µg/mL (≈ 88.5 µM) | – | – |
| Cc1ccc(CN(C)CCCCn2nc(-c3ccccc3)oc2=O)c(C)c1 | 20 nM | 0.95 | 21 nM | 26 nM | 31.44 µg/mL (≈ 86 µM) | 25.47 µg/mL (≈ 69.7 µM) | 0.8 | viability at 48 h, 25 µM [3]: 74%; viability at 48 h, 100 µM [5]: 28%; viability at 48 h, 50 µM [6]: 70%; viability at 48 h, 100 µM [7]: 25%; CC50 at 48 h [8]: 70000 nM; viability at 25 µM [9]: 100%; viability at 48 h, 50 µM [11]: 75%; viability at 48 h, 25 µM [12]: 85 to 96%; viability at 48 h, 100 µM [14]: 22%; viability at 48 h, 10 µM [15]: 121%; viability at 48 h, 10 µM [16]: 86%; viability at 48 h, 50 µM [17]: 80%; CC50 at 48 h [18]: 77000 nM; viability at 48 h, 10 µM [19]: 100%; viability at 48 h, 25 µM [21]: 83%; CC50 at 48 h [23]: 69000 nM |
| O=c1oc(-c2ccccc2)nn1CCCCN1CCN(C2CCCCC2)CC1 | 35 nM | 0.37 | 93 nM | 23 nM | 73.07 µg/mL (≈ 190 µM) | 69.25 µg/mL (≈ 180 µM) | 4 | viability at 48 h, 25 µM [3]: 48%; viability at 48 h, 100 µM [5]: 105%; viability at 48 h, 50 µM [6]: 72%; viability at 48 h, 100 µM [7]: 143%; CC50 at 48 h [8]: 71000 nM; viability at 25 µM [9]: 114%; viability at 48 h, 50 µM [11]: 75%; viability at 48 h, 25 µM [12]: 78 to 105%; viability at 48 h, 100 µM [14]: 57%; viability at 48 h, 10 µM [15]: 81%; viability at 48 h, 10 µM [16]: 62%; viability at 48 h, 50 µM [17]: 46%; CC50 at 48 h [18]: 81000 nM; viability at 48 h, 10 µM [19]: 72%; viability at 48 h, 25 µM [21]: 76%; CC50 at 48 h [23]: 76000 nM |

More lines, main results first:

| Ki [4] | Ratio Ki [10] | Ki [13] | Ki [20] | SMILES | IC50 [1] | IC50 [2] | Ratio Ki [22] | other results |
| --- | --- | --- | --- | --- | --- | --- | --- | --- |
| 179 nM | 2.2 | 80 nM | 58 nM | O=C1CCc2ccccc2N1CCCCN1CCc2ccc([N+](=O)[O-])cc2C1 | – | – | 1.4 | – |
| 829 nM | 2.2 | 383 nM | 412 nM | O=c1oc(-c2ccccc2)nn1CCCCN1CCc2ccc([N+](=O)[O-])cc2C1 | – | – | 0.9 | – |
| 120 nM | 1.6 | 73 nM | 78 nM | O=C1CCc2ccccc2N1CCCCN1CCN(c2ccccn2)CC1 | – | – | 0.9 | – |
| 383 nM | 0.57 | 686 nM | 68 nM | O=c1oc(-c2ccccc2)nn1CCCCN1CCN(c2ccc(F)cc2)CC1 | – | – | 10 | – |
